These results are taken from ChEMBL document CHEMBL1155097, “T-type Ca2+ channel blockers suppress the growth of human cancer cells” (Bioorg Med Chem Lett, 2008).

Where only a bound is given, the exact number is not on record here.

In one data set the test system is HT-29. Briefly: Growth inhibition of human HT29 cells after 72 hrs by SRB assay. In kind it is functional. To be noted: HT-29, 72 h. Put shortly: (§1)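 Cells seeded in 96-well plates, in exponential growth at time of sample addition; various concentrations added in triplicate, 37 °C, 5% CO2, 72 h. Fixed with formalin 30 min at room temperature, tap-water washed, stained with 0.4% SRB 30 min, washed with 1% acetic acid, dye solubilized in 10 mM unbuffered Tris base; OD at 520 nm. GI50 from dose–response curve, three independent experiments.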
A general note: Sulforhodamine B stains cellular protein and so reports cell mass.

A further data set relates to SK-OV-3. Kind of data set: Growth inhibition of human SKOV3 cells after 72 hrs by SRB assay. The data set is classed as functional. The note with it: SK-OV-3, 72 h. In short, it runs like this:
as §1

The subject of the next data set is SK-MEL-2. Kind of data set: Growth inhibition of human SK-MEL-2 cells after 72 hrs by SRB assay. In kind it is functional. The note with it: SK-MEL-2, 72 h. In short, it runs like this: as §1
For another data set, the system named is DU-145. Kind of data set: Growth inhibition of human DU145 cells after 72 hrs by SRB assay. In kind it is functional. The note with it: DU-145, 72 h. In short, it runs like this: as §1
A further data set relates to A549. Kind of data set: Growth inhibition of human A549 cells after 72 hrs by SRB assay. The data set is classed as functional. To be noted: A549, 72 h. Put shortly: as §1
In another data set the test system is Mus musculus. Briefly: Acute toxicity in ICR CD1 mouse assessed as mortality at 1000 mg/kg, po after 5 days. Details: dose 1000 mg/kg, route oral. In kind it is organism-based. The note with it: in vivo, 120 h. Put shortly:
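Single oral dose given as a corn oil mixture to two CD-1 (ICR) mice, with mortality monitored over 5 days.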

Data set [1] concerns the target Voltage-dependent T-type calcium channel subunit alpha-1G (Homo sapiens, UniProt O43497). Kind of data set: Inhibition of T-type calcium channel Cav3.1 alpha1G expressed in HEK293 cells by whole cell patch-clamp method. In kind it is cell-based. Put shortly: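 HEK293 stably coexpressing Cav3.1 (alpha1G) and Kir2.1; whole-cell recording, 3–4 MΩ electrodes. Internal (mM): 130 KCl, 11 EGTA, 5 Mg-ATP, 10 HEPES, pH 7.4. External (mM): 140 NaCl, 2 CaCl2, 10 HEPES, 10 glucose, pH 7.4. Currents evoked every 15 s by 50 ms step from −100 to −30 mV. IC50 for peak-current inhibition fitted from dose–response curves, three independent experiments.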

As a reminder, the GI50 is the concentration giving 50% growth inhibition. For orientation: IC50 means the midpoint of a concentration-inhibition curve.

Sequence of Voltage-dependent T-type calcium channel subunit alpha-1G (O43497 whole entry): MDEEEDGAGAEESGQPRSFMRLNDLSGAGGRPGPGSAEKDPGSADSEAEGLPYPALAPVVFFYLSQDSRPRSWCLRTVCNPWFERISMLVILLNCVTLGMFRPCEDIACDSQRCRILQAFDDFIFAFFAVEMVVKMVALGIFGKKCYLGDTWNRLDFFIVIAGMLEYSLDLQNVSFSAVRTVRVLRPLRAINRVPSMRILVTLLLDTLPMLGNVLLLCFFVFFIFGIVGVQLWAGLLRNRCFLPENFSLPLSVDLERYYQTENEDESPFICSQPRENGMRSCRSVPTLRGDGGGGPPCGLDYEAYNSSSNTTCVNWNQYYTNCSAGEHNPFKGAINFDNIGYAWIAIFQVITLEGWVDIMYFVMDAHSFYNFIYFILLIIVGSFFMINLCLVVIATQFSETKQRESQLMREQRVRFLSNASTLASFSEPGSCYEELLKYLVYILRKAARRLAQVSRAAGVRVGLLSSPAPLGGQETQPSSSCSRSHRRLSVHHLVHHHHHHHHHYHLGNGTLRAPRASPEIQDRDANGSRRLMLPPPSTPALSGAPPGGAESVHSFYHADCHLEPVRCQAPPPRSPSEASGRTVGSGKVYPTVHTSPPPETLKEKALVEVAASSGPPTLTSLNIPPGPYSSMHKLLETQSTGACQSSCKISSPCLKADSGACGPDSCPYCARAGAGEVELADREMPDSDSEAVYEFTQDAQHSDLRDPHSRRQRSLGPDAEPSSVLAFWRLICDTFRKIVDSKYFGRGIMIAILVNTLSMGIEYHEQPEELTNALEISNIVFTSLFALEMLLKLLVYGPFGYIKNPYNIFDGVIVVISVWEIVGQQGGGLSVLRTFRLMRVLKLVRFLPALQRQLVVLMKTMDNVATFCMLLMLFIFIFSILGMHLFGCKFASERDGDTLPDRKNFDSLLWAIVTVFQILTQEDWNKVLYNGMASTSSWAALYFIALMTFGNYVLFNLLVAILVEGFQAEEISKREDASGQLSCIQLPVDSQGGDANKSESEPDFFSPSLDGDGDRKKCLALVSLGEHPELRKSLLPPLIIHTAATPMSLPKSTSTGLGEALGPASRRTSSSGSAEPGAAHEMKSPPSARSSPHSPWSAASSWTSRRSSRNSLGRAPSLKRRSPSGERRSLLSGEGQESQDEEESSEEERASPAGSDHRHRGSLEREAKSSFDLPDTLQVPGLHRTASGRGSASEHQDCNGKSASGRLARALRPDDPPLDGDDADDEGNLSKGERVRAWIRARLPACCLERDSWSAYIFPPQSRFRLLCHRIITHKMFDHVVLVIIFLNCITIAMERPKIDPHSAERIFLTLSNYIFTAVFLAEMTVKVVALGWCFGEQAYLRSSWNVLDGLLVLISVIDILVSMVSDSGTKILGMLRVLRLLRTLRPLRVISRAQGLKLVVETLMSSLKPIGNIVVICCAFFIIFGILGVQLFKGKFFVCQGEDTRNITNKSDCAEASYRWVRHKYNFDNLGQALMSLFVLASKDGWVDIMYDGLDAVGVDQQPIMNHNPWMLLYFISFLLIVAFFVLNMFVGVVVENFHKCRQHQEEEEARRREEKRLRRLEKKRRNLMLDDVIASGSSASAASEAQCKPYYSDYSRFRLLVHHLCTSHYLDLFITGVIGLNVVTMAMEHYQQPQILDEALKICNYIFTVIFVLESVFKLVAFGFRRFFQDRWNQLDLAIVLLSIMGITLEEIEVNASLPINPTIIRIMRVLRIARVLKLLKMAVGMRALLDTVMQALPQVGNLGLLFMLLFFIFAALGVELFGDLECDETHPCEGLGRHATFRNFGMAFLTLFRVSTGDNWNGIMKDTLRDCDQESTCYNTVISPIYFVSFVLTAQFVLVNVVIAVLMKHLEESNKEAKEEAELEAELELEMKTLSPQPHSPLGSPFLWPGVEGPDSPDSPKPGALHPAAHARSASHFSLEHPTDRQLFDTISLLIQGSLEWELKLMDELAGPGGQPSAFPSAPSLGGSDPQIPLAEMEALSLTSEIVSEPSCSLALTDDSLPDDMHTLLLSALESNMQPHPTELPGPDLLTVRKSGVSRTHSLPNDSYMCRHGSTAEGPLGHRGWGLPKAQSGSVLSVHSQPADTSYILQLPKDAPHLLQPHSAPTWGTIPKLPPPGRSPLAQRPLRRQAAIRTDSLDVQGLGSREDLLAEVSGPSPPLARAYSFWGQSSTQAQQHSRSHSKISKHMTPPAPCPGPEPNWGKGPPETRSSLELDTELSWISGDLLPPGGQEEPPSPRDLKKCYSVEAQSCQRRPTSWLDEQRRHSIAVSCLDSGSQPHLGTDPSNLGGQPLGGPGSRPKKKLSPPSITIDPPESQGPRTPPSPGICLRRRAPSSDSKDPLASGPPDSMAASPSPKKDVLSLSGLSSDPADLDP

For `COC(=O)CC1c2ccccc2N=C(Nc2ccc(-c3ccccc3)cc2)N1CCCCCN` (stereo unspecified), the 50% growth inhibitory concentration (GI50) was found to be 1080 nM in the data set on HT-29; 3990 nM in the data set on SK-OV-3; 1800 nM with SK-MEL-2; 4090 nM in the data set with DU-145; 2900 nM in the data set on A549.
As for `COC(=O)CC1c2ccccc2N=C(NCCCCCNC(=O)OC(C)(C)C)N1c1ccc(-c2ccccc2)cc1` (stereo unspecified), the 50% growth inhibitory concentration (GI50) was determined as 2080 nM in the data set on HT-29; 4610 nM in the data set on SK-OV-3; 4310 nM in the data set with SK-MEL-2; 3830 nM with DU-145; 3830 nM in the data set on A549.
In the case of `CN(CCCCCN1CCCC1)C1=Nc2ccccc2C(CC(=O)NCc2ccccc2)N1c1ccc(-c2ccccc2)cc1` (stereo unspecified), the concentration for 50% growth inhibition (GI50) with HT-29 was determined as 610 nM; in the data set on SK-OV-3, 2760 nM; with SK-MEL-2, 690 nM; in the data set on DU-145, 2490 nM; with A549 it was 870 nM.
The like results for `O=C(CC1c2ccccc2N=C(N2CCCCC2)N1c1ccccc1)NCc1ccc(NS(=O)(=O)c2ccc(F)cc2)cc1` (stereo unspecified) were, in that order, 1710 nM, 1950 nM, 1730 nM, 1710 nM and 1930 nM.
In the same order, the values of `CC(C)(C)OC(=O)NCCCCCN1C(Nc2ccc(-c3ccccc3)cc2)=Nc2ccccc2C1CC(=O)NCc1ccccc1` (stereo unspecified) are 1700 nM, 2010 nM, 1590 nM, 1790 nM and 1870 nM.
For `CN(C)CCCCCN(C)C1=Nc2ccccc2C(CC(=O)NCc2ccccc2)N1c1ccc(-c2ccccc2)cc1` (stereo unspecified), the concentration for 50% growth inhibition (GI50) in the data set with HT-29 is 40 nM; in the data set with SK-OV-3 it was 660 nM; in the data set on SK-MEL-2 it was 480 nM; with DU-145, 190 nM; with A549, 170 nM. In the data set with Mus musculus, the Activity entry is given as “Non-toxic”.
On to `COC(=O)CC1c2ccccc2N=C(N(C)CCCCCN(C)C)N1c1ccc(-c2ccccc2)cc1` (stereo unspecified), for which the GI50 in the data set on HT-29 is 520 nM; with SK-OV-3, 1950 nM; in the data set with SK-MEL-2 it was 1910 nM; with DU-145, 1780 nM; in the data set with A549, 1770 nM.
As to `CN(C)C1=Nc2ccccc2C(CC(=O)NCc2ccc([N+](=O)[O-])cc2)N1c1ccccc1` (stereo unspecified), in data set [1], the half-maximal inhibitory concentration (IC50) worked out at 350 nM. Besides, the concentration for 50% growth inhibition (GI50) in the data set on HT-29 was 22300 nM; with SK-OV-3 it was > 100000 nM; in the data set with SK-MEL-2 it was 31600 nM; with DU-145, > 100000 nM; with A549 it was > 100000 nM.
With `CN(C)C1=Nc2ccccc2C(CC(=O)NCc2ccc(N)cc2)N1c1ccccc1` (stereo unspecified), the IC50 in data set [1] stood at 380 nM. The GI50 in the data set on HT-29 was 28300 nM; in the data set with SK-OV-3 it was > 100000 nM; in the data set on SK-MEL-2, 44000 nM; with DU-145, > 100000 nM; in the data set with A549, > 100000 nM.
For `Cc1ccc(S(=O)(=O)Nc2ccc(CNC(=O)CC3c4ccccc4N=C(N(C)C)N3c3ccccc3)cc2)cc1` (stereo unspecified), the IC50 in data set [1] amounted to 630 nM. Moreover, the 50% growth inhibitory concentration (GI50) came out at 3150 nM with HT-29; 15600 nM in the data set on SK-OV-3; 8530 nM in the data set on SK-MEL-2; 6520 nM with DU-145; 14300 nM in the data set on A549.
Regarding `CCN1C(N2CCCCC2)=Nc2ccccc2C1CC(=O)NCc1ccc(NS(=O)(=O)c2ccc(F)cc2)cc1` (stereo unspecified), in data set [1], the IC50 worked out at 1040 nM. The 50% growth inhibitory concentration (GI50) with HT-29 was 13900 nM; with SK-OV-3 it was 26100 nM; in the data set on SK-MEL-2, 17000 nM; with DU-145, 17200 nM; in the data set on A549, 24500 nM.
For `CC(C)(C)OC(=O)NCCCCCNC1=Nc2ccccc2C(CC(=O)NCc2ccccc2)N1c1ccccc1` (stereo unspecified), the IC50 in data set [1] came to 570 nM. Besides, the GI50 is 3180 nM in the data set with HT-29; 7180 nM in the data set on SK-OV-3; 2020 nM in the data set on SK-MEL-2; 4260 nM with DU-145; 7740 nM in the data set with A549.
In the case of `CC(C)(C)OC(=O)NCCCCCNC1=Nc2ccccc2C(CC(=O)NCc2ccccc2)N1c1ccc(-c2ccccc2)cc1` (stereo unspecified), the GI50 in the data set with HT-29 amounted to 1670 nM; in the data set with SK-OV-3, 1610 nM; in the data set with SK-MEL-2, 1480 nM; in the data set with DU-145, 1640 nM; in the data set on A549 it was 1830 nM.
`COc1cccc2c1C(=O)c1c(O)c3c(c(O)c1C2=O)C[C@@](O)(C(=O)CO)C[C@@H]3O[C@H]1C[C@H](N)[C@H](O)[C@H](C)O1` (stereo in doubt) [DOXORUBICIN]: the GI50 with HT-29 was 210 nM; with SK-OV-3, 120 nM; in the data set on SK-MEL-2, 110 nM; with DU-145 it was 60 nM; in the data set on A549, 160 nM.
